Experimental data taken from ChEMBL document CHEMBL1127550 (J Med Chem, 1994).

Legend:
[1] = species: Mus musculus; test: Tested for potency towards inhibition of the twitch response in mouse vas deferens; format: functional
In short: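 Vasa deferentia from albino MF1 mice were mounted at 0.5 g initial tension in Mg2+-free Krebs at 37 °C, gassed 95% O2/5% CO2, and stimulated electrically (0.5 ms pulses). Increasing doses were added after washout; twitch amplitude at 14-15 min post-addition was compared with the pre-drug final minute. IC50 came from nonlinear-regression sigmoid log concentration-response curves, n = 6-8 tissues.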

[2] = molecular target: T1, Cannabinoid receptor (Rattus norvegicus, UniProt Q9QZN9+P20272); test: Binding affinity for the cannabinoid receptor in the presence of phenylmethanesulfonyl fluoride (PMSF) was determined in rat fore brain membranes; format: cell membranes, Membrane
[3] = molecular target: T1, Cannabinoid receptor; test: Binding affinity for the cannabinoid receptor in the absence of phenylmethanesulfonyl fluoride (PMSF) was determined in rat fore brain membranes; format: cell membranes, Membrane
[4] = test system: Mus musculus; test: Mean difference between rectal temperature measured at time zero and rectal temperature measured at 10 min at 6.25 (mg/kg) intravenous dose in 6 mice; format: ADME, organism-based; settings: in vivo
In short: (§1)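 Male MF1 mice (23-29 g), drug dispersed with two parts Tween 80 by weight in 0.9% saline, injected iv at time zero; Tween 80 vehicle control. Rectal thermistor probe inserted 3 cm, read shortly before time zero and at 10 min; change = difference. Mice unrestrained in separate cages, ambient 20-22 °C. Means ± SE, Dunnett's test versus vehicle.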

[5] = test system: Mus musculus; test: Mean number of squares entered(counts) over a 5 min period after placement in the center of a walled arena marked out in 16 squares of equal size at 10 (mg/kg) intravenous dose in 6 mice; format: ADME, organism-based; settings: in vivo
In short: (§2)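 Male MF1 mice (23-29 g) given drug iv at time zero (Tween 80/saline dispersion; vehicle control). Each mouse was placed immediately in the centre of a 30 × 30 cm walled arena divided into 16 equal squares. Squares entered from 0 to 5 min were counted. Ambient 20-22 °C, means ± SE, Dunnett's test against vehicle.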

[6] = test system: Mus musculus; test: Mean number of squares entered(counts) over a 5 min period after placement in the center of a walled arena marked out in 16 squares of equal size at 6.25 (mg/kg) intravenous dose in 6 mice; format: ADME, organism-based; settings: in vivo; in short: as §2
[7] = test system: Mus musculus; test: Mean percentage time spend immobile on ring between 5 and 10 min at 6.25 (mg/kg) intravenous dose in 6 mice; format: ADME, organism-based; settings: in vivo
In short: (§3)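 In male MF1 mice (23-29 g) dosed iv at time zero with a Tween 80/saline dispersion, each animal was placed at 5 min on a 5.5-cm horizontal ring on a 16-cm stalk. The percentage of the 5-min session spent immobile was scored. Ambient 20-22 °C, means ± SE, Dunnett's test versus vehicle.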

[8] = test system: Mus musculus; test: Mean percentage time spend immobile on ring between 5 and 10 min at 10 (mg/kg) intravenous dose in 6 mice; format: ADME, organism-based; settings: in vivo; in short: as §3
[9] = test system: Mus musculus; test: Mean difference between rectal temperature measured at time zero and rectal temperature measured at 10 min at 10 (mg/kg) intravenous dose in 6 mice; format: ADME, organism-based; settings: in vivo; in short: as §1
[10] = test system: Mus musculus; test: Mean difference between rectal temperature measured at time zero and rectal temperature measured at 10 min at 3.125 (mg/kg) intravenous dose in 6 mice; format: ADME, organism-based; settings: in vivo; in short: as §1
[11] = test system: Mus musculus; test: Mean percentage time spend immobile on ring between 5 and 10 min at 1.5625 (mg/kg) intravenous dose in 6 mice; format: ADME, organism-based; settings: in vivo; in short: as §3
[12] = test system: Mus musculus; test: Mean percentage time spend immobile on ring between 5 and 10 min at 3.125 (mg/kg) intravenous dose in 6 mice; format: ADME, organism-based; settings: in vivo; in short: as §3
[13] = test system: Mus musculus; test: Mean number of squares entered(counts) over a 5 min period after placement in the center of a walled arena marked out in 16 squares of equal size at 3.125 (mg/kg) intravenous dose in 6 mice; format: ADME, organism-based; settings: in vivo; in short: as §2
[14] = test system: Mus musculus; test: Mean number of squares entered(counts) over a 5 min period after placement in the center of a walled arena marked out in 16 squares of equal size at 1.5625 (mg/kg) intravenous dose in 6 mice; format: ADME, organism-based; settings: in vivo; in short: as §2
[15] = test system: Mus musculus; test: Mean difference between rectal temperature measured at time zero and rectal temperature measured at 10 min at 1.5625 (mg/kg) intravenous dose in 6 mice; format: ADME, organism-based; settings: in vivo; in short: as §1

## CCCCC/C=C\C/C=C\C/C=C\C/C=C\CCCC(=O)NC[C@H](C)O
[1]
  IC50: 47 nM
[2]
  Ki: 26 nM
[3]
  Ki: 158 nM

## CCCCC/C=C\C/C=C\C/C=C\C/C=C\CCCC(=O)NC[C@@H](C)O
[1]
  IC50: 100 nM
[2]
  Ki: 119 nM
[3]
  Ki: > 2950 nM

## CCCCC/C=C\C/C=C\C/C=C\C/C=C\CCCC(=O)N[C@@H](C)CO
[1]
  IC50: 230 nM

## CCCCC/C=C\C/C=C\C/C=C\C/C=C\CCCC(=O)NCCO [ANANDAMIDE]
[1]
  IC50: 52 nM
[4]
  Body temperature: -3.18 °C
[5]
  Hypokinesia: 14.7 Counts
[6]
  Hypokinesia: 10.2 Counts
[7]
  Ring immobility: 93.9%
[8]
  Ring immobility: 64.2%
[9]
  Body temperature: -1.43 °C

## CCCCC/C=C\C/C=C\C/C=C\C/C=C\CCCC(=O)N[C@H](C)CO [METHANANDAMIDE]
[1]
  IC50: 12 nM
[10]
  Body temperature: 1.5 °C
[11]
  Ring immobility: 40.2%
[12]
  Ring immobility: 87.4%
[13]
  Hypokinesia: 26.5 Counts
[14]
  Hypokinesia: 76.8 Counts
[15]
  Body temperature: 0.27 °C
